This data set deals with MS2 coat protein. In words: apparent Kd, MS2 coat protein; higher = weaker binding; RNA-MaP array; FMN 200 µM where present. In short, it runs like this: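 Each design was made on Illumina sequencing-chip clusters by stalled E. coli RNA polymerase and titrated with SNAP-549-labelled MS2 coat protein from 0.7 or 1.5 nM, doubling to 3 µM, in the absence and then the presence of constant ligand. The buffer was 100 mM Tris-HCl pH 7.5, 80 mM KCl, 4 mM MgCl2, BSA, DTT, yeast tRNA and Tween-20. The apparent Kd is the median of filtered per-cluster fits of binding curves, with green signal normalised to red-channel RNA signal and control-cluster median Fmax.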

[1] abbreviates: designed as: OFF switch for flavin mononucleotide, no ligand.
The mark [2] stands for this setting: ligand present: flavin mononucleotide, designed as: OFF switch for flavin mononucleotide.
[3] abbreviates: designed as: ON switch for flavin mononucleotide, no ligand.
Setting [4] is: ligand present: flavin mononucleotide, designed as: ON switch for flavin mononucleotide.

With “UCCAGGCGAGGAUAUACUUAGAUUUUUUCGUUUAGUCUCGAACAUGAGGAUCACCCAUGUAGAAGGUGCUUCAC”, the “apparent Kd” value runs as follows: under setting [1], 45.6 nM; under setting [2], 42 nM. In the case of “UGGUACAUCGGAGGAUAUCGUGUGUAAACAUGAGGAUCACCCAUGUCGUACGAGAGUACGGAGAUCGAGAAGGCCGAUGUACCU”, the “apparent Kd” value runs as follows: under setting [3], 16.4 nM; under setting [4], 15.1 nM. “AUCAGCUCGUGAGGAUAUACAACACUGCUUCGGCAGUGUAUUAAGAUCACAUGAGGAUCACCCAUGUAGAAGGCACGAGCUGAU”: the “apparent Kd” value is, setting by setting: under setting [1], 13.5 nM; under setting [2], 278 nM. On the same counts, the results for “UCGGCGCGAGGAUAUACGUUUGCUUUUUUUUGUCGUUGCGUACAUGAGGAUCACCCAUGUAGAAGGCGCGCCGC” are 16.7 nM and 31 nM. “GACAUGGUCUAGAAGGGCUAUCUAUUUAAGUACGAUUUAGAACAGCAUAGCAGGAUAUGGCUAACAUGAGGAUCACCCAUGUUC”: the “apparent Kd” value is, setting by setting: under setting [3], 40.5 nM; under setting [4], 18.7 nM. In the case of “UACACGGUAGGAUAUACGUAGAUGCAGGUUCGUGUGGUGCUACAUGAGGAUCACCCAUGUAGAAGGACCAACGU”, the “apparent Kd” value came to 15.7 nM under setting [1] and 15.2 nM under setting [2]. Taken in the same sequence, the figures for “CCGAAUAUGCAGGAUAUCGUAUCGGAGACGAUACGAGAAGGGCAAACAUGAGGAUCACCCAUGUUCCUUAACGG” were 19.1 nM and 22.5 nM. Taken in the same sequence, the figures for “CCCUCACAUGAGGAUCACCCAUGUUAGGAUAUCUACCAGGAGCUUUGAAUUGCCCAACGGAGAAGGAACGUGCA” were 16.9 nM and 17.4 nM. Taken in the same sequence, the figures for “CUUCGACAUGAGGAUCACCCAUGUCAGGAUAUUGUGUAUCGGGUGUUGGACGGAUAGGCAAGAAGGGAUGUGUG” were 34.7 nM and 30.1 nM.

Take “AUCCAGGUAACAUGAGGAUCACCCAUGUUCCUUCGCUCUGGCAAGGAUAUGAAGGGAUUGUCCCAUCAGAAGGUGCAUGGGUGC”: the “apparent Kd” value runs as follows: under setting [3], 23 nM; under setting [4], 19.9 nM. Regarding “UGAUAGGACAGAGGAUAUACGUGCUAGAGAUACUAGCAAAAUUAAAUAACAUGAGGAUCACCCAUGUAGAAGGCUGUCCUAUCU”, the “apparent Kd” value worked out at 5.01 nM under setting [1] and 7.01 nM under setting [2]. On the same counts, the results for “UAUGUAUUCGUAGGAUAUCCGUUAAAACCAUGUGGAGAAGGACGAACAUGAGGAUCACCCAUGUAUCAUGGUGUAGACAAUUUU” are 55.5 nM and 321 nM.

On to “GCACAUUUGUAAGGAUAUACAACAUGAGGAUCACCCAUGUGAUUGAAUUUAGUAGAAGGUACAGAAAUGAGUAUCACUUUUGUA”, for which the “apparent Kd” value is, setting by setting: under setting [3], 16.8 nM; under setting [4], 10.9 nM. Consider “CAGGUAGACUGAGGAUAUACAUUAAACAGCUAGUCUAUCUAGCUGGUCACAUGAGGAUCACCCAUGUAGAAGGCAGUCUGCCUG”, for which the “apparent Kd” value reads like this: under setting [1], 24.6 nM; under setting [2], 65.4 nM. Taken in the same sequence, the figures for “GCCUUAUCCGUCAGGAUAUACAUUUGUUAGUUGUUGUAGAAGGGACAUGAGGAUCACCCAUGUACAUUACAUUG” were 19.4 nM and 22.4 nM. Take “GAUCCACAUGAGGAUCACCCAUGUGAGGAUAUGAUACUAUGUACUUCGGUACAUAGUAUCAGAAGGCACAGGUC”: the “apparent Kd” value was determined as 51.4 nM under setting [1] and 160 nM under setting [2].

Take “AAAUCGUCAGGAUAUGCAUGUAAUUGUUACAUUUCUCCGUUGCAGAAGGGACAUGAGGAUCACCCAUGUAAGUC”: the “apparent Kd” value is 31.2 nM under setting [1] and 29.2 nM under setting [2]. “GUGCCUUAUGAGAAGGCGAUCAUGAAACAUGAUCGAGGAUAUCAUGAAAACAUGAGGAUCACCCAUGUAUGGGUAUUAUGGUAC”: the “apparent Kd” value is, setting by setting: under setting [3], 107 nM; under setting [4], 27.8 nM.

For “AGCAUGUAAGGAUAUGCAAGUGGUACGGAUAGUACCAGAAAGCAGAAGGUACAUGAGGAUCACCCAUGUGCUCC”, the “apparent Kd” value was found to be 28.2 nM under setting [1] and 55.2 nM under setting [2]. Take “GCACGUGGACAGAAGGCGACAUGAGGAUCACCCAUGUUGGCUCGGGUAUGACCAAUCCGCAUGAUCGAGGAUAUGUCUGCGGGC”: the “apparent Kd” value was determined as 264 nM under setting [1] and 15.9 nM under setting [2]. Taken in the same sequence, the figures for “CGGCGGAAAGGAUAUGCAGUAAUAUCAAAAUGUGGGCCACGACAUGAGGAUCACCCAUGUAGAAGGUUCAGCCA” were 16 nM and 13.6 nM. On the same counts, the results for “GCGUGUCAUGUAGGAUAUGACACAGGAAACUGGUCAGAAGGACAUGAGGAUCACCCAUGUAAAAUGUUCAAGAAUAACACAUGC” are 50.6 nM and 185 nM.

Turning to “CUAGUACAUGAGGAUCACCCAUGUCAGGAUAUUGGAUAUGCCUUGGAAUACAUGUUUACAAGAAGGGACUAUAG”, the “apparent Kd” value by setting is: under setting [1], 23 nM; under setting [2], 21.7 nM. For the sequence “UGUGUAGAGGUGAAGCGAAUUACUGAGGAUAUGACAUGAGGAUCACCCAUGUACACAUCGUCAGGUCAGAAGGCAGUGGUUCUU”, the “apparent Kd” value is 7.2 nM under setting [1] and 21.1 nM under setting [2]. On the same counts, the results for “AGAUACUACGAGAAGGACAUGAGGAUCACCCAUGUAACCUGUAUCAGGAAUGUAGGAUAUCGUAGUAUCAGGAUCGUGAGAUCA” are 6.79 nM and 7.82 nM.

In the case of “UUCAAAUUCGUAGGAUAUGUAUAAAUUUUCUACAUGAGGAUCACCCAUGUUACCAUUUUAAAUUGACAGAAGGACGUAAUCUAA”, the “apparent Kd” value was determined as 22.5 nM under setting [3] and 8.74 nM under setting [4]. As for “GUCAGCUCGUGAGGAUAUACAUCACUGCUUCGGCAGUGUAUUAAGACUACAUGAGGAUCACCCAUGUAGAAGGCACGAGCUGAU”, the “apparent Kd” value worked out at 17.4 nM under setting [1] and 17.9 nM under setting [2]. On the same counts, the results for “UGGUGAAUUGAGAAGGGAACAGAUGUAGCUCCACAUGAGGAUCACCCAUGUUCAGGAUAUCAGUGCCCGACCUUGAGCGGUCGC” are 7.92 nM and 11.8 nM.

Regarding “AUCAUGUAAGGAUAUCUUACAUGUGACUUCGGUCACAGUUAAGAGAAGGUACAUGAGGAUCACCCAUGUAUAAC”, the “apparent Kd” value stood at 28 nM under setting [1] and 45.3 nM under setting [2]. Consider “CUCGUGUGAGGAUAUCUAUUCCACGGACGGGAGUCUUGAAGAGAGAAGGCACAUGAGGAUCACCCAUGUAAUAA”, for which the “apparent Kd” value under setting [2] was 33.7 nM.

Consider “GCUGACGAUGUAGGAUAUCUCGACGAUAAGUCGAGAGAAGGACAUGAGGAUCACCCAUGUAAACUCACGUCAGCGAGGAAACUC”, for which the “apparent Kd” value runs as follows: under setting [1], 16.1 nM; under setting [2], 17.2 nM. On to “AGCUACGUUUCGUAGCAGCUAGGUGAGGAUAUCCUUAACAUGAGGAUCACCCAUGUUUAGCCAUGGGAGAAGGCGCCUAGAAAG”, for which the “apparent Kd” value runs as follows: under setting [3], 259 nM; under setting [4], 21.5 nM. Take “GGGUUGUGAGGAUAUUAGUUGUACGUCAAUAGACGUGUGGGUGAGAAGGCACAUGAGGAUCACCCAUGUUCCUG”: the “apparent Kd” value is, setting by setting: under setting [1], 181 nM; under setting [2], 169 nM. For the sequence “AUCAGCUCGUCAGGAUAUACGUCACUGCUUCGGCAGUGUAUUAAGAUCACAUGAGGAUCACCCAUGUAGAAGGGACGAGCUGAU”, the “apparent Kd” value is 21.7 nM under setting [1] and 226 nM under setting [2]. As for “UGUUGUAUUACAGGAUAUCUAUUAUUGUUAUUUAGAGAAGGGUAUUCACAUGAGGAUCACCCAUGUAUAUACGAGGAAGUUGUG”, the “apparent Kd” value was found to be 54.7 nM under setting [3] and 55.3 nM under setting [4]. “UAGUAUAAGGGCAUUAAACAUGAGGAUCACCCAUGUACAAUAGAGGAUAUGCAUUUCAGUUUAGAGUAGAAGGUUAGAGAAUAU”: the “apparent Kd” value was determined as 35.6 nM under setting [1] and 41.1 nM under setting [2]. On to “AAGUAGAUCCGAGGAUAUACAAACCGGAAACGGUACAUGAGGAUCACCCAUGUAGAAGGCGGAUCUACAGGUACUAAAGUACCA”, for which the “apparent Kd” value is 5.33 nM under setting [1] and 8.68 nM under setting [2]. Taken in the same sequence, the figures for “AAACUGCAGAAGAUAAUAAUGAAUACAUGAGGAUCACCCAUGUAGGAUAUCGUCAGGAAUACUGACGAGAAGGACAUACUGCAG” were 14.3 nM and 15.6 nM. Taken in the same sequence, the figures for “UGAGUGCGUGUUAGGAUAUGGUUUGGUGUUUCGGGCUAGAAGGGACAUGAGGAUCACCCAUGUAAUUGGCGGGU” were 253 nM and 250 nM. Taken in the same sequence, the figures for “CUUUUGUGAGGAUAUCAGUAGUAAAAAAAUAAAAUUACUAUUGAGAAGGCACAUGAGGAUCACCCAUGUUCCUC” were 34.5 nM and 168 nM. Take “UACUUCCGAGGAUAUACAUGAGGAUCACCCAUGUGCUUCAGCAUUUUUUGAUGCAUGGGUAGAAGGCGGUAGUU”: the “apparent Kd” value under setting [1] came out at 315 nM and the “apparent Kd” value under setting [2] was 270 nM. On the same counts, the results for “AGAUAAUAGCAGAAGGGCCAUGGACAUGAGGAUCACCCAUGUAACGGUGGACUCAUUUGUGAAGGGCAGGAUAUGCAAUAAAGA” are 160 nM and 13.4 nM. Taken in the same sequence, the figures for “AAAAAACAUGAGGAUCACCCAUGUGAGGAUAUGGAAAAAAAAAAAAAAAAAAAAAAAACCAGAAGGCACAAAAA” were 92.6 nM and 60 nM. On the same counts, the results for “GGUGGACAUGAGGAUCACCCAUGUGAGGAUAUCGGCUGGCUACUCGCUGACGGCUGCUCGAGAAGGCGCAUUGU” are 46.3 nM and 95.6 nM. Regarding “UUUGUUUGCGGAGGAUAUAUAAGUGGAUCACCCAUAGAAGGCCGACAUGAGGAUCACCCAUGUUAGACAUGAGGAUCACCCAUG”, the “apparent Kd” value by setting is: under setting [1], 102 nM; under setting [2], 140 nM. Consider “GCCCUCGCUGAGGAUAUUAUCUGGCUCGAUUGAUAAGAAGGCAGUACAUGAGGAUCACCCAUGUGGUUCGUUCG”, for which the “apparent Kd” value was 69.5 nM under setting [1] and 265 nM under setting [2].

For the sequence “UUGGACGUCGUAGGAUAUGUGGGAUAUUCCUACAUGAGGAUCACCCAUGUUGACAUGGAAGAAGGACAGAAGGACGAUGUCCAU”, the “apparent Kd” value was 31.1 nM under setting [3] and 5.52 nM under setting [4].

Turning to “GAUAGGACAGAGAAGGUACGUGCUAGAGAUACUAGCAAAAUACCUCAACAUGAGGAUCACCCAUGUAAGGAUAUCUGUCCUAUC”, the “apparent Kd” value is, setting by setting: under setting [1], 5.7 nM; under setting [2], 6.19 nM.

Source of the values: the EternaBench riboswitch data.
